Measured values as given in ChEMBL document CHEMBL1148711, “Naphthalen-1-yl-(4-pentyloxynaphthalen-1-yl)methanone: a potent, orally bioavailable human CB1/CB2 dual agonist with antihyperalgesic properties and restricted central nervous system penetration” (J Med Chem, 2007).

How the values were obtained:
[1] = Volume of distribution at steady state in Wistar rat at 1 mg/kg, iv; format: ADME, organism-based; set-up: dose 1 mg/kg, route intravenous; settings: in vivo, read-out: Vdss
In short: (§1)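 Wistar rats dosed once iv at 1 mg/kg or orally at 3.4 mg/kg. Plasma parameters (half-life, steady-state volume of distribution, total clearance, AUC0-∞, Tmax, Cmax) were derived from the concentration–time profiles. Absolute oral bioavailability was calculated from the po and iv AUC0-∞.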

[2] = tested on: Liver microsomes; test: Intrinsic clearance in rat liver microsomes; format: ADME, Microsome
[3] = target: Cytochrome P450 2C19 (Homo sapiens, UniProt P33261); test: Inhibition of CYP2C19 in human liver microsomes; format: ADME, Microsome
Cytochrome P450 2C19, sequence (P33261 whole entry): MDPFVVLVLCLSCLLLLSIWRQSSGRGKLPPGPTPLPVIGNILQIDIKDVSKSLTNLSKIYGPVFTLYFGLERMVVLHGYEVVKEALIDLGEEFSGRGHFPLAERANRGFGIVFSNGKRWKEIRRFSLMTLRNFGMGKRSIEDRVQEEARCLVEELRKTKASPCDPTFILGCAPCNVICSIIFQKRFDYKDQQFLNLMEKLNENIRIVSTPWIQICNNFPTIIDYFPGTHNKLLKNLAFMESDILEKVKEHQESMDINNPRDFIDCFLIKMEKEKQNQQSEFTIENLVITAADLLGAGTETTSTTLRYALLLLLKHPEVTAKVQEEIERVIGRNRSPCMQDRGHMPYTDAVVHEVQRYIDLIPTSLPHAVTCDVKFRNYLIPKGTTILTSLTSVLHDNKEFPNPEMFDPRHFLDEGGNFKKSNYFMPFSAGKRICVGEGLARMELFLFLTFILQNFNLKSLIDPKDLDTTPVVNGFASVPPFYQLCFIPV

[4] = Plasma protein binding; format: ADME, cell-free; settings: human, read-out: PPB
[5] = target: Cannabinoid receptor 1 (Rattus norvegicus, UniProt P20272); test: Inhibition of rat CB1 receptor
Cannabinoid receptor 1 (Rattus norvegicus, UniProt P20272), sequence (P20272 whole entry): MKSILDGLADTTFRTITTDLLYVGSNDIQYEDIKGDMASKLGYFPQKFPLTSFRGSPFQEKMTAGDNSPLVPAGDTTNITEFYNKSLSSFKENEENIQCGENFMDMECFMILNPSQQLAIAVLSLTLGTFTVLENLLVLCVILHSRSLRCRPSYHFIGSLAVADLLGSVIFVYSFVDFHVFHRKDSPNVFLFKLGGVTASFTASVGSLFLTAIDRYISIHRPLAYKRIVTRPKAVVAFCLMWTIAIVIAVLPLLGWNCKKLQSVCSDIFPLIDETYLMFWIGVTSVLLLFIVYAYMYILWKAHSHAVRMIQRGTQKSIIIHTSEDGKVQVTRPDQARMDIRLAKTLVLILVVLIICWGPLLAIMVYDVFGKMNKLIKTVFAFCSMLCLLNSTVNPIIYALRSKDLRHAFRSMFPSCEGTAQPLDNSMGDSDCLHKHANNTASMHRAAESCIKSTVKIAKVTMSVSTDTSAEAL

[6] = AUC (0 to infinity) in Wistar rat at 3.4 mg/kg, po; format: ADME, organism-based; set-up: time infinity, dose 3.4 mg/kg, route oral; settings: plasma; in short: as §1
[7] = Cmax in Wistar rat at 3.4 mg/kg, po; format: ADME, organism-based; set-up: dose 3.4 mg/kg, route oral; settings: in vivo; in short: as §1
[8] = target: T1, Cytochrome P450 2C8 (Homo sapiens, UniProt P10632); test: Inhibition of CYP2C8 in human liver microsomes; format: ADME, Microsome
T1 sequence (P10632 whole entry): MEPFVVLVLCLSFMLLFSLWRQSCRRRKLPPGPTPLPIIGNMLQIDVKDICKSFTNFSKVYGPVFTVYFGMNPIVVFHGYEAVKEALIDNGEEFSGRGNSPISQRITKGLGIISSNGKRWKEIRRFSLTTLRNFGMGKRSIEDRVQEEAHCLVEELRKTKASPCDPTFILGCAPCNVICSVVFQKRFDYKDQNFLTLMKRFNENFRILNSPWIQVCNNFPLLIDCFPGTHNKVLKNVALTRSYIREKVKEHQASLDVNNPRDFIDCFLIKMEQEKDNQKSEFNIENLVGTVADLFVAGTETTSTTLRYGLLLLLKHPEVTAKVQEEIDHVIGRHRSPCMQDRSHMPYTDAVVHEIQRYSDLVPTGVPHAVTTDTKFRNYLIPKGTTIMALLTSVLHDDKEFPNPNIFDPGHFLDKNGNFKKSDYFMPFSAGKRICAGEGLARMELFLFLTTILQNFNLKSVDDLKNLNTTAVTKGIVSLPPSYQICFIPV

[9] = target: Cytochrome P450 2E1 (Homo sapiens, UniProt P05181); test: Inhibition of CYP2E1 in human liver microsomes; format: ADME, Microsome
Cytochrome P450 2E1, sequence (P05181 whole entry): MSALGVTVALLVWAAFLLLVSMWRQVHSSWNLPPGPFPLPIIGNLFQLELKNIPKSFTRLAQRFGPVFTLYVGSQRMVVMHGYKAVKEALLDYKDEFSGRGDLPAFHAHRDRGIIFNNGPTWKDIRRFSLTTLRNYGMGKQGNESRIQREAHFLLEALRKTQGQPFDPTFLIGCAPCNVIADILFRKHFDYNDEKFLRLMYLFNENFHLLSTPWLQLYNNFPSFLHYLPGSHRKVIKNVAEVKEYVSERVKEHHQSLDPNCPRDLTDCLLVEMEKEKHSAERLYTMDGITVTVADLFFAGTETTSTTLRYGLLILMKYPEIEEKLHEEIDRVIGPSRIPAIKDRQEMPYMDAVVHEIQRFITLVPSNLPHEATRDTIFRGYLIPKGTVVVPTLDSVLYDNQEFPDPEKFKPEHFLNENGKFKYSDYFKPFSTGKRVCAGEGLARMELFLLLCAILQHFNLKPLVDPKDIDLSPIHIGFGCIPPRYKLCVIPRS

[10] = Bioavailability in Wistar rat at 3.4 mg/kg, po; format: ADME, organism-based; settings: in vivo; in short: as §1
[11] = target: Cytochrome P450 3A4 (Homo sapiens, UniProt P08684); test: Inhibition of CYP3A4 in human liver microsomes; format: ADME, Microsome
Cytochrome P450 3A4, sequence (P08684 whole entry): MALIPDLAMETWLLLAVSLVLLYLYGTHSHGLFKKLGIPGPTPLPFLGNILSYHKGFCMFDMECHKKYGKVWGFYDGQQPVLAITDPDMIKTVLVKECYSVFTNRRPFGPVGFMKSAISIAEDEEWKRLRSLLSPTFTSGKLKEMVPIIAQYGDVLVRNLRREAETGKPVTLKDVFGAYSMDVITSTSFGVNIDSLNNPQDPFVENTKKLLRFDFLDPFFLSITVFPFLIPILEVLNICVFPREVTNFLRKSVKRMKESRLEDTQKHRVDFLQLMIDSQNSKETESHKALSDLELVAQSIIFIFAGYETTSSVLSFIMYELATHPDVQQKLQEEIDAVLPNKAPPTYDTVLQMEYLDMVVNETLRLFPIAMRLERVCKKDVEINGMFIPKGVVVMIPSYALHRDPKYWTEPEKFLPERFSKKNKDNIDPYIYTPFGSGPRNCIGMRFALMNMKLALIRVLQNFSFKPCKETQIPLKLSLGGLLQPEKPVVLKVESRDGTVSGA

[12] = target: T2, Cytochrome P450 1A2 (Homo sapiens, UniProt P05177); test: Inhibition of CYP1A2 in human liver microsomes; format: ADME, Microsome
T2 sequence (P05177 whole entry): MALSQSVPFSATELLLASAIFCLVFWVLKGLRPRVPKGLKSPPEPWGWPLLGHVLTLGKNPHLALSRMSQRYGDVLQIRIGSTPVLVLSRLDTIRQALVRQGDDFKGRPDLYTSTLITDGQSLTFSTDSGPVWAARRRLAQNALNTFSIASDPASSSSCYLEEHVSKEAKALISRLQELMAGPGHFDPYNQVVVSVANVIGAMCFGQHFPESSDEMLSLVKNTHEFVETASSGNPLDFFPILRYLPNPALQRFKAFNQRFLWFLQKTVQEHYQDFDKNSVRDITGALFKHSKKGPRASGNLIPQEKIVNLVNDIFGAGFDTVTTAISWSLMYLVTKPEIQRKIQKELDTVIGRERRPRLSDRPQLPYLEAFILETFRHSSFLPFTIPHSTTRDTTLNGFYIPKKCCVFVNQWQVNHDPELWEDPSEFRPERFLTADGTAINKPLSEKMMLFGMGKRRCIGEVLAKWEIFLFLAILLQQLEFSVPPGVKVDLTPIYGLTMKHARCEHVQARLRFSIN

[13] = target: T3, Cannabinoid receptor 2 (Homo sapiens, UniProt P34972); test: Displacement of [3H]CP-55940 human CB2 receptor expressed in CHOK1 cells; format: cell-based, CHO-K1
T3 sequence (P34972 whole entry): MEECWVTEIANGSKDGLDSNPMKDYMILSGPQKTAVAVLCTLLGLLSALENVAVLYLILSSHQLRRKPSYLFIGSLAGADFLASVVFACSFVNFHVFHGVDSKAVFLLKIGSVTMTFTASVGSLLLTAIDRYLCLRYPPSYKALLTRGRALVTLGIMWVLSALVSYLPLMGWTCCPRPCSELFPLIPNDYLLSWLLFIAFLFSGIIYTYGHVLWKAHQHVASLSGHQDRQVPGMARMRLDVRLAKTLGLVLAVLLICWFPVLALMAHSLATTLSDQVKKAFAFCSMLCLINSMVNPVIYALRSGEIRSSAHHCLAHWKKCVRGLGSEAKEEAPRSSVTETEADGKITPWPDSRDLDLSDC
In short: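 Human CB2 expressed in CHO cells. Values are the mean ± SEM of at least three determinations, derived by logistic curve fitting.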

[14] = Cmax in Wistar rat at 3 mg/kg, po after 1 hr; format: ADME, organism-based; set-up: dose 3 mg/kg, route oral; settings: in vivo
In short: (§2)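 Single oral dose of 3 mg/kg in Wistar rats. Plasma and brain concentrations were followed over time after dosing.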

[15] = target: T3, Cannabinoid receptor 2; test: Agonist activity at human CB2 receptor expressed in CHOK1 cells assessed as reversal of forskolin-evoked cAMP accumulation; format: functional, cell-based, CHO-K1
In short: (§3)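 CHO cells expressing human CB2 were stimulated with forskolin, and agonist reversal of cyclic AMP accumulation was measured. Potency is given as mean ± SEM of 3–13 independent measurements. Emax is the maximal reversal, expressed as a percentage of the value obtained with a reference agonist.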

[16] = AUC (0 to infinity) in Wistar rat at 1 mg/kg, iv; format: ADME, organism-based; set-up: time infinity, dose 1 mg/kg, route intravenous; settings: plasma; in short: as §1
[17] = tested on: Rattus norvegicus; test: Antihyperalgesic activity in rat assessed as reversal of hyperalgesia at 3 mg/kg, po after 1 hr; format: functional
In short: (§4)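 Rat model of neuropathic mechanical hyperalgesia with oral dosing. Read-out was paw withdrawal threshold of the ipsilateral paw, followed from 1 h after dosing, with 12 animals per group, as mean ± SEM. Groups were compared with vehicle by ANOVA and Tukey's HSD.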

[18] = target: Cytochrome P450 2C9 (Homo sapiens, UniProt P11712); test: Inhibition of CYP2C9 in human liver microsomes; format: ADME, Microsome
Cytochrome P450 2C9, sequence (P11712 whole entry): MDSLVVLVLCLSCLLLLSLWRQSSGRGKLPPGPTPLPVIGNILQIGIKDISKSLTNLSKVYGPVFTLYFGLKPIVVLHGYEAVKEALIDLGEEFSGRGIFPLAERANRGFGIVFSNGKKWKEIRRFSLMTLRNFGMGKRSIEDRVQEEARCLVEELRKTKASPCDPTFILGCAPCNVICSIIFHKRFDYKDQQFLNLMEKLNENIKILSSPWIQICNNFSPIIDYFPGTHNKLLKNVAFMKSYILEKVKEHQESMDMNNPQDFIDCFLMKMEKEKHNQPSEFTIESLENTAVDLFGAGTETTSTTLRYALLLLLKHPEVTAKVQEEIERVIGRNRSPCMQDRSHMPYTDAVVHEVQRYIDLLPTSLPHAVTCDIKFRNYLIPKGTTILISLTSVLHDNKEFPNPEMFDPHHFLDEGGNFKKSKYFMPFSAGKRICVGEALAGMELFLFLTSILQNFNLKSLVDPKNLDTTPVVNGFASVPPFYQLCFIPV

[19] = Half life in Wistar rat at 1 mg/kg, iv; format: ADME, organism-based; set-up: dose 1 mg/kg, route intravenous; settings: in vivo, read-out: beta t1/2 (converted); in short: as §1
[20] = target: T3, Cannabinoid receptor 2; test: Agonist activity at human CB2 receptor expressed in CHOK1 cells assessed as reversal of forskolin-evoked cAMP accumulation relative to CP-55940; format: functional, cell-based; settings: CHO-K1; in short: as §3
[21] = tested on: Liver microsomes; test: Intrinsic clearance in human liver microsomes; format: ADME, Microsome
[22] = organism: Rattus norvegicus; test: Antihyperalgesic activity in rat assessed as reversal of hyperalgesia; format: functional; in short: as §4
[23] = Tmax in Wistar rat at 3.4 mg/kg, po; format: ADME, organism-based; set-up: dose 3.4 mg/kg, route oral; settings: in vivo; in short: as §1
[24] = Partition coefficient, log P of the compound; format: physicochemical; settings: octanol/water
[25] = Total clearance in Wistar rat at 1 mg/kg, iv; format: ADME, organism-based; set-up: dose 1 mg/kg, route intravenous; settings: in vivo; in short: as §1
[26] = tested on: Brain; test: Drug level in brain in Wistar rat after 4 hrs; format: ADME, tissue-based; settings: in vivo; in short: as §2
[27] = target: Cytochrome P450 2D6 (Homo sapiens, UniProt P10635); test: Inhibition of CYP2D6 in human liver microsomes; format: ADME, Microsome
Cytochrome P450 2D6, sequence (P10635 whole entry): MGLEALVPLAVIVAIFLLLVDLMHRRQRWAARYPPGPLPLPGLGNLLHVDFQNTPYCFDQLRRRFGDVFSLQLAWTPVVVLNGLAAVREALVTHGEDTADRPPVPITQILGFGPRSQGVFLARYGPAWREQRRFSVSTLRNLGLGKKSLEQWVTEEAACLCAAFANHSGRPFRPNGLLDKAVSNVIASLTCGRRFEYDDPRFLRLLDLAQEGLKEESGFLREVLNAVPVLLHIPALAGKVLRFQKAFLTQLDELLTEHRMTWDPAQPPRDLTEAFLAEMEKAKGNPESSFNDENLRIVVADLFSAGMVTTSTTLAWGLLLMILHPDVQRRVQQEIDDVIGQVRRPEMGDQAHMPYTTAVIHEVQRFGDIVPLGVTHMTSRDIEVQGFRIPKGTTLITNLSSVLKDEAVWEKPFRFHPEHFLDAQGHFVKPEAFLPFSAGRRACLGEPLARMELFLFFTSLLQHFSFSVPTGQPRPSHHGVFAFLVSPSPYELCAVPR

[28] = target: Cannabinoid receptor 1 (Homo sapiens, UniProt P21554); test: Displacement of [3H]CP-55940 from human CB1 receptor expressed in HEK293 cells; format: cell-based
Cannabinoid receptor 1 (Homo sapiens, UniProt P21554), sequence (P21554 whole entry): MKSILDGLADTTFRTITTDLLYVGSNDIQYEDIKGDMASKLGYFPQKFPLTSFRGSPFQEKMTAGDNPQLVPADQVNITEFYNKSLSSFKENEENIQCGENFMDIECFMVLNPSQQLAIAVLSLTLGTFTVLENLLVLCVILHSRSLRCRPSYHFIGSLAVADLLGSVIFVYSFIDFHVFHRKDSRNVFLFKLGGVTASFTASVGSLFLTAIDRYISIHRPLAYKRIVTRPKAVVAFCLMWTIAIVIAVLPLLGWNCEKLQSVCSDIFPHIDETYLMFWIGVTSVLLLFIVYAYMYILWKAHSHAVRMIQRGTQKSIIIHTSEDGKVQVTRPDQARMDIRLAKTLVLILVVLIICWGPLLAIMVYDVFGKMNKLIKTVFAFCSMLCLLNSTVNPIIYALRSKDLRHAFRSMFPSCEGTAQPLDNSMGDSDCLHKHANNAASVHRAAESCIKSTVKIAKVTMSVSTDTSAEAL

With `CCCCCOc1ccc(C(=O)c2cccc3ccccc23)c2ccccc12` the Vd [1] was 9.6 L/kg, the CL [2] was under 5 µL/min and the IC50 [3] was over 200000 nM. The fraction unbound [4] was under 0.01, the IC50 [5] was 22 nM and the AUC(0-inf) [6] was 8.39 µM·h. It also gave a Cmax [7] of 1600 nM, an IC50 [8] of over 200000 nM and an IC50 [9] of over 200000 nM. The bioavailability [10] was 43%, the IC50 [11] was over 200000 nM and the IC50 [12] was over 200000 nM. It also gave an IC50 [13] of 98 nM, a Cmax [14] of 1130 nM and an EC50 [15] of 27.9 nM. For the same compound, the AUC(0-inf) [16] was 5.72 µM·h, the Activity [17] was 90% and the IC50 [18] was 80800 nM. For the same compound, the half-life [19] was 64.6 h, the Emax [20] was 88.4% and the CL [21] was under 5 µL/min. The D50 [22] was 0.17 mg/kg, the Tmax [23] was 1 h and the logP [24] was 6.85. The clearance [25] was 8 mL/min/kg, the Drug uptake [26] was 0.24 µmol/kg and the IC50 [27] was over 200000 nM.

Work on `CCCCCNc1ccc(C(=O)c2cccc3ccccc23)c2ccccc12` yielded an IC50 [28] of 25 nM and an IC50 [13] of 120 nM.

`CCCOc1ccc(C(=O)c2cccc3ccccc23)c2ccccc12` gave an IC50 [28] of 300 nM and an IC50 [13] of 90 nM.

`CCCCOc1ccc(C(=O)c2cccc3ccccc23)c2ccccc12` gave an IC50 [28] of 48 nM and an IC50 [13] of 85 nM.

In the case of `CCCCCCOc1ccc(C(=O)c2cccc3ccccc23)c2ccccc12`, the IC50 [28] is reported as 160 nM and the IC50 [13] is reported as 660 nM.

`O=C(c1cccc2ccccc12)c1ccc(OCCc2ccccc2)c2ccccc12` gave an IC50 [28] of 930 nM and an IC50 [13] of 2000 nM.

Compound `Cc1c(C(=O)c2cccc3ccccc23)c2cccc3c2n1[C@H](CN1CCOCC1)CO3` [WIN-552122] has an Emax [20] of 96.9% and a D50 [22] of 0.52 mg/kg.

For `CCCCCCC(C)(C)c1ccc([C@@H]2C[C@H](O)CC[C@H]2CCCO)c(O)c1` [CP-55940], the Emax [20] was 100% and the D50 [22] was 0.08 mg/kg.
